Measured values as given in ChEMBL document CHEMBL1122809, “Improved synthesis and antitumor activity of 2-bromo-2'-deoxyadenosine” (1984).

Assays:
L1210 [1] = assay: Antitumor activity expressed as life span was determined against inoculated L1210 leukemia cells (1*10e5) in mice by 22.5 mg/kg dosage of compound (qd (x 3), for days 1, 4, 7); type: functional, Mus musculus
How it was run: (§1)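 Female mice (~18 g, housed six per cage) received L1210 cells intraperitoneally on day 0. Drug was made fresh and injected at 0.01 mL/g; the stated dose is per injection. Controls received the same volume of 0.154 M NaCl. Survival was followed, with deaths assigned to tumour by necropsy or to drug toxicity by set criteria. Life span is given as mean ± SD.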

L1210 [2] = assay: Antitumor activity expressed as life span was determined against inoculated L1210 leukemia cells (1*10e5) in mice by 45 mg/kg dosage of compound (qd (x 3), for days 1, 4, 7); type: functional, Mus musculus; how it was run: as §1
L1210 [3] = assay: Antitumor activity expressed as life span was determined against inoculated L1210 leukemia cells (1*10e5) in mice by 5.6 mg/kg dosage of compound (qd (x 3), for days 1, 4, 7); type: functional, Mus musculus; how it was run: as §1
L1210 [4] = assay: Antitumor activity expressed as life span was determined against inoculated L1210 leukemia cells (1*10e6) in mice by 11.3 mg/kg dosage of compound (qd (x 3), for days 1, 4, 7,10,13,16); type: functional, Mus musculus; how it was run: as §1
L1210 [5] = assay: Antitumor activity expressed as life span was determined against inoculated L1210 leukemia cells (1*10e6) in mice by 110 mg/kg dosage of compound (qd (x 3), for days 1, 4, 7); type: functional, Mus musculus; how it was run: as §1
L1210 [6] = assay: Antitumor activity expressed percentage increase in life span was determined against inoculated L1210 leukemia cells (1*10e5) in mice by 45 mg/kg dosage of compound (qd (x 3), for days 1,5,9); type: functional; details: Mus musculus
How it was run: (§2)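 L1210 cells were given intraperitoneally to female mice (~18 g). Freshly prepared drug was injected at 0.01 mL/g, dose per injection, and saline-injected controls were run. The end point was duration of survival. ILS was calculated as percent increase in mean life span over controls. Mice surviving 60 days or more counted as long-term survivors, scored as 60 days.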

L1210 [7] = assay: Antitumor activity expressed percentage increase in life span was determined against inoculated L1210 leukemia cells (1*10e5) in mice by 5.6 mg/kg dosage of compound (qd (x 3), for days 1, 4, 7); type: functional; details: Mus musculus; how it was run: as §2
L1210 [8] = assay: Antitumor activity expressed percentage increase in life span was determined against inoculated L1210 leukemia cells (1*10e6) in mice by 110 mg/kg dosage of compound (qd (x 3), for days 1, 4, 7); type: functional; details: Mus musculus; how it was run: as §2
L1210 [9] = assay: Antitumor activity expressed as life span was determined against inoculated L1210 leukemia cells (1*10e6) in mice by 90 mg/kg dosage of compound (qd (x 3), for days 1- 7); type: functional, Mus musculus; how it was run: as §1
L1210 [10] = assay: Antitumor activity expressed as life span was determined against inoculated L1210 leukemia cells (1*10e6) in mice by 180 mg/kg dosage of compound (qd (x 3), for days 1, 4, 7); type: functional, Mus musculus; how it was run: as §1
L1210 [11] = assay: Antitumor activity expressed as life span was determined against inoculated L1210 leukemia cells (1*10e6) in mice by 45 mg/kg dosage of compound (qd (x 3), for days 1, 4, 7); type: functional, Mus musculus; how it was run: as §1
L1210 [12] = assay: Antitumor activity expressed percentage increase in life span was determined against inoculated L1210 leukemia cells (1*10e5) in mice by 11.3 mg/kg dosage of compound (qd (x 3), for days 1, 4, 7,10,13,16); type: functional; details: Mus musculus; how it was run: as §2
L1210 [13] = assay: Antitumor activity expressed percentage increase in life span was determined against inoculated L1210 leukemia cells (1*10e5) in mice by 17.3 mg/kg dosage of compound (qd (x 3), for days 1,5,9); type: functional; details: Mus musculus; how it was run: as §2
L1210 [14] = assay: Antitumor activity expressed percentage increase in life span was determined against inoculated L1210 leukemia cells (1*10e6) in mice by 110 mg/kg dosage of compound (qd (x 3), for days 1-7); type: functional; details: Mus musculus; how it was run: as §2
L1210 [15] = assay: Antitumor activity expressed percentage increase in life span was determined against inoculated L1210 leukemia cells (1*10e6) in mice by 140 mg/kg dosage of compound (qd (x 3), for days 1, 4, 7); type: functional; details: Mus musculus; how it was run: as §2
L1210 [16] = assay: Antitumor activity expressed percentage increase in life span was determined against inoculated L1210 leukemia cells (1*10e6) in mice by 180 mg/kg dosage of compound (qd (x 3), for days 1, 4, 7); type: functional; details: Mus musculus; how it was run: as §2
L1210 [17] = assay: Antitumor activity expressed percentage increase in life span was determined against inoculated L1210 leukemia cells (1*10e6) in mice by 22.5 mg/kg dosage of compound (qd (x 3), for days 1, 4, 7); type: functional; details: Mus musculus; how it was run: as §2
L1210 [18] = assay: Antitumor activity expressed percentage increase in life span was determined against inoculated L1210 leukemia cells (1*10e6) in mice by 45 mg/kg dosage of compound (qd (x 3), for days 1, 4, 7); type: functional; details: Mus musculus; how it was run: as §2
L1210 [19] = assay: Antitumor activity expressed percentage increase in life span was determined against inoculated L1210 leukemia cells (1*10e6) in mice by 70 mg/kg dosage of compound (qd (x 3), for days 1-7); type: functional; details: Mus musculus
How it was run: (§3)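 Female mice of about 18 g (BDF1, DBA/2 or C57Bl/6 stocks used) were inoculated intraperitoneally with 1 × 10^6 L1210 cells. Freshly prepared drug was given once daily from about 24 h after inoculation at 0.01 mL/g, with the dose stated per injection. Controls received 0.154 M NaCl, and groups held 6 mice. %ILS was taken from mean survival, with mice alive at 60 days or more counted as 60 days.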

L1210 [20] = assay: Antitumor activity expressed percentage increase in life span was determined against inoculated L1210 leukemia cells (1*10e6) in mice by 90 mg/kg dosage of compound (qd (x 3), for days 1, 4, 7); type: functional; details: Mus musculus; how it was run: as §3
L1210 [21] = assay: Antitumor activity expressed percentage increase in life span was determined against inoculated L1210 leukemia cells (1*10e6) in mice by 90 mg/kg dosage of compound (qd (x 3), for days 1- 7); type: functional; details: Mus musculus; how it was run: as §3
L1210 [22] = assay: Antitumor activity expressed as life span was determined against inoculated L1210 leukemia cells (1*10e6) in mice by 140 mg/kg dosage of compound (qd (x 3), for days 1, 4, 7); type: functional, Mus musculus; how it was run: as §1
B16 melanoma (mouse) [23] = assay: Antitumor activity was evaluated by measuring mean life span in tumor (B16 melanoma) inoculated mice at 11.3 mg/kg (qd3hx8),days 1,4,7,10
B16 melanoma (mouse) [24] = assay: Antitumor activity was evaluated by measuring mean life span in tumor (B16 melanoma) inoculated mice at 22.5 mg/kg (qd3hx8),days 1,4,7,10
B16 melanoma (mouse) [25] = assay: Antitumor activity expressed percentage increase in life span was determined against inoculated B16 melanoma in mice by 11.3 mg/kg dosage of compound (qd3hx8), for days 1,4,7,10
L1210 [26] = assay: Antitumor activity expressed as life span was determined against inoculated L1210 leukemia cells (1*10e5) in mice by 5.6 mg/kg dosage of compound (q 3 h (x 8), for days 1, 4, 7,10,13,16)

Nc1nc(Br)nc2c1ncn2[C@H]1C[C@H](O)[C@@H](CO)O1
Life span (L1210 [1]): 23.75 days
Life span (L1210 [2]): 37.92 days
Life span (L1210 [3]): 11.75 days
Life span (L1210 [4]): 13.17 days
Life span (L1210 [5]): 8.17 days
ILS at 45 mg/kg (L1210 [6]): 387%
ILS at 5.6 mg/kg (L1210 [7]): 60%
ILS at 110 mg/kg (L1210 [8]): 29%
Life span (L1210 [9]): 4.83 days
Life span (L1210 [10]): 5 days
Life span (L1210 [11]): 13.5 days
ILS at 11.3 mg/kg (L1210 [12]): 128%
ILS at 17.3 mg/kg (L1210 [13]): 81%
ILS at 110 mg/kg (L1210 [14]): 0%
ILS at 140 mg/kg (L1210 [15]): 26%
ILS at 180 mg/kg (L1210 [16]): 0%
ILS at 22.5 mg/kg (L1210 [17]): 137%
ILS at 45 mg/kg (L1210 [18]): 113%
ILS at 70 mg/kg (L1210 [19]): 11%
ILS at 90 mg/kg (L1210 [20]): 11%
ILS at 90 mg/kg (L1210 [21]): 0%
Life span (L1210 [22]): 8 days
Life span (B16 melanoma (mouse) [23]): 23.11 days
Life span (B16 melanoma (mouse) [24]): 20.89 days
ILS at 11.3 mg/kg (B16 melanoma (mouse) [25]): 66%
Life span (L1210 [26]): 11.83 days
